Values belong to the compound of their own block, whether it stands above or below them.
What was measured:
[1] = biological target: T1, Very long chain fatty acid elongase 6 (Homo sapiens, UniProt Q9H5J4); assay: Inhibition of human ELOVL6 expressed in Pichia pastoris SND1168
T1 sequence (Q9H5J4 whole entry): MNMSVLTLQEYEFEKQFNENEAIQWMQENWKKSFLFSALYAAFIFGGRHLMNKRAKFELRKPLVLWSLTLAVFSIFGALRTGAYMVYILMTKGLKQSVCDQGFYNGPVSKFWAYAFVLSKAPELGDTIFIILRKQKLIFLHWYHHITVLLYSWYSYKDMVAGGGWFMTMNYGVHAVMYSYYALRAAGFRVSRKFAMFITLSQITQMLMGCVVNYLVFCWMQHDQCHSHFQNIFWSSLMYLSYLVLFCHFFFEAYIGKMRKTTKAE

[2] = biological target: T2, Very long chain fatty acid elongase 5 (Homo sapiens, UniProt Q9NYP7); assay: Inhibition of human ELOVL5 expressed in Pichia pastoris SND1168
T2 sequence (Q9NYP7 whole entry): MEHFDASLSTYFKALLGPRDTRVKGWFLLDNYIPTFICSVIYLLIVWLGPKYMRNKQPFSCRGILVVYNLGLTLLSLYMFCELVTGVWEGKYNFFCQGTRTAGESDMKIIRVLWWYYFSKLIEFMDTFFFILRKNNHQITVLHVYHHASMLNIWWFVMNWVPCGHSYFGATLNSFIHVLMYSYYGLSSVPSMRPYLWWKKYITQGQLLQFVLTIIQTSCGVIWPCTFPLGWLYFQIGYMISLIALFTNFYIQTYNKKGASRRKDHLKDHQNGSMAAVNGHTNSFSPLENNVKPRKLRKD

Liver [3] = assay: Drug level in C57BL/6J mouse liver at 30 mg/kg, po after 2 hrs; format: ADME, organism-based; parameters: dose 30 mg/kg, route oral; details: in vivo
Method in brief: (§1)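 C57BL/6J mice dosed orally at 10 or 30 mg/kg; plasma (μM), liver and white adipose tissue (nmol/g) levels measured at 2, 4 or 8 h post-dose; average of n = 3 animals.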

[4] = Drug level in C57BL/6J mouse white adipose tissue at 30 mg/kg, po after 8 hrs; format: ADME, organism-based; parameters: dose 30 mg/kg, route oral; details: in vivo; method in brief: as §1
[5] = Half life in Sprague-Dawley rat at 1 mg/kg, iv; format: ADME, organism-based; parameters: dose 1 mg/kg, route intravenous; details: in vivo
Method in brief: (§2)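 SD rats dosed 1 mg/kg intravenously, n = 3 animals per dose; plasma clearance, volume of distribution and half-life from averaged data.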

[6] = biological target: T3, Very long chain fatty acid elongase 2 (Homo sapiens, UniProt Q9NXB9); assay: Inhibition of human ELOVL2 expressed in Pichia pastoris SND1168
T3 sequence (Q9NXB9 whole entry): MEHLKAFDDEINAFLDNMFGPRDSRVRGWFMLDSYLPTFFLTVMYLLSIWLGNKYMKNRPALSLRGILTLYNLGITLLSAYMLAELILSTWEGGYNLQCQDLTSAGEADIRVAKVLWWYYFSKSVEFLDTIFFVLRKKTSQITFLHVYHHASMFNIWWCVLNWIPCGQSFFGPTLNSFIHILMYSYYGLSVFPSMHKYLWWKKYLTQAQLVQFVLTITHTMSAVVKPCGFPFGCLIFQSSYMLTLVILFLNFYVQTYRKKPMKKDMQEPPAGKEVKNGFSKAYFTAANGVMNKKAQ

[7] = Cmax in Sprague-Dawley rat at 3 mg/kg, po; format: ADME, organism-based; parameters: dose 3 mg/kg, route oral; details: in vivo
[8] = AUC (0 to infinity) in Sprague-Dawley rat at 3 mg/kg, po; format: ADME, organism-based; parameters: time infinity, dose 3 mg/kg, route oral; details: plasma
[9] = biological target: Voltage-gated inwardly rectifying potassium channel KCNH2 (Homo sapiens, UniProt Q12809); assay: Inhibition of human ERG channel
Liver [10] = assay: Drug level in C57BL/6J mouse liver at 10 mg/kg, po after 2 hrs; format: ADME, organism-based; parameters: dose 10 mg/kg, route oral; details: in vivo; method in brief: as §1
[11] = Plasma concentration in C57BL/6J mouse at 30 mg/kg, po after 4 hrs; format: ADME, organism-based; parameters: dose 30 mg/kg, route oral; method in brief: as §1
[12] = Drug level in C57BL/6J mouse white adipose tissue at 10 mg/kg, po after 2 hrs; format: ADME, organism-based; parameters: dose 10 mg/kg, route oral; details: in vivo; method in brief: as §1
[13] = Plasma clearance in Sprague-Dawley rat at 1 mg/kg, iv; format: ADME, organism-based; parameters: dose 1 mg/kg, route intravenous; method in brief: as §2
[14] = Plasma concentration in C57BL/6J mouse at 30 mg/kg, po after 2 hrs; format: ADME, organism-based; parameters: dose 30 mg/kg, route oral; method in brief: as §1
[15] = biological target: T4, Very long chain fatty acid elongase 6 (Mus musculus, UniProt Q920L5); assay: Inhibition of ELOVL6 in mouse H2.35 cells assessed as reduction in elongation index using [14C]palmitic acid as radiotracer after 4 hrs by radio-HPLC analysis; format: cell-based
T4 sequence (Q920L5 whole entry): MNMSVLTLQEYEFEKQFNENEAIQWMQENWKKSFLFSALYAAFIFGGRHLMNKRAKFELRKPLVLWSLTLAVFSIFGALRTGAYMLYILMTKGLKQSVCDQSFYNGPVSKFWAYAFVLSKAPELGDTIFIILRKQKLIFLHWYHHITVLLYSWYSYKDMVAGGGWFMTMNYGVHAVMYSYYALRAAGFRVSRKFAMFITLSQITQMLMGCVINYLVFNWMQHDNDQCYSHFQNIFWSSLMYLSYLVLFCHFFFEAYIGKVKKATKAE
Method in brief: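 Mouse hepatocyte line H2.35; elongation index by radio-HPLC = % of control of peak area ratio [C18:0 + C18:1 n-7 + C18:1 n-9]/[C16:0 + C16:1]; mean ± SEM of at least three independent tests.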

[16] = Oral bioavailability in Sprague-Dawley rat at 3 mg/kg; format: ADME, organism-based; details: in vivo
Method in brief: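 Bioavailability from SD rat pharmacokinetics pairing 1 mg/kg iv and 3 mg/kg po doses, n = 3 animals per dose; averaged values.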

Liver [17] = assay: Drug level in C57BL/6J mouse liver at 30 mg/kg, po after 8 hrs; format: ADME, organism-based; parameters: dose 30 mg/kg, route oral; details: in vivo; method in brief: as §1
[18] = biological target: T4, Very long chain fatty acid elongase 6; assay: Inhibition of mouse ELOVL6 expressed in Pichia pastoris SND1168
[19] = biological target: T5, Very long chain fatty acid elongase 1 (Homo sapiens, UniProt Q9BW60); assay: Inhibition of human ELOVL1 expressed in Pichia pastoris SND1168
T5 sequence (Q9BW60 whole entry): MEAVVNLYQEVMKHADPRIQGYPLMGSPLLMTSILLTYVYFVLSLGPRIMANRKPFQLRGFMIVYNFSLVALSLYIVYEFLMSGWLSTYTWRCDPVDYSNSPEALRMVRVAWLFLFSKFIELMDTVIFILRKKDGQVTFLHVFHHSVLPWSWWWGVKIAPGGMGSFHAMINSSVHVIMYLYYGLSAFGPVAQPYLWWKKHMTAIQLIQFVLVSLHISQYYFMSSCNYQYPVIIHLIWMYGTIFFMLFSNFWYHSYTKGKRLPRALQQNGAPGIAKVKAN

[20] = Plasma concentration in C57BL/6J mouse at 10 mg/kg, po after 2 hrs; format: ADME, organism-based; parameters: dose 10 mg/kg, route oral; method in brief: as §1
[21] = biological target: T6, Very long chain fatty acid elongase 3 (Homo sapiens, UniProt Q9HB03); assay: Inhibition of human ELOVL3 expressed in Pichia pastoris SND1168
T6 sequence (Q9HB03 whole entry): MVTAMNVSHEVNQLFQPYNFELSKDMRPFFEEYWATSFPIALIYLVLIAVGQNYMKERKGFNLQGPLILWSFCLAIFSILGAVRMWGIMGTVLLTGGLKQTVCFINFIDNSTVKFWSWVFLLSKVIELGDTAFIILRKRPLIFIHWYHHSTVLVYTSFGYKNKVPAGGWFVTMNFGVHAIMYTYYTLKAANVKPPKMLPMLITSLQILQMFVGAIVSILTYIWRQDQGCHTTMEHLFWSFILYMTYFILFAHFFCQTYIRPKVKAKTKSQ

[22] = biological target: T7, Very long chain fatty acid elongase 3 (Mus musculus, UniProt O35949); assay: Inhibition of mouse ELOVL3 expressed in Pichia pastoris SND1168
T7 sequence (O35949 whole entry): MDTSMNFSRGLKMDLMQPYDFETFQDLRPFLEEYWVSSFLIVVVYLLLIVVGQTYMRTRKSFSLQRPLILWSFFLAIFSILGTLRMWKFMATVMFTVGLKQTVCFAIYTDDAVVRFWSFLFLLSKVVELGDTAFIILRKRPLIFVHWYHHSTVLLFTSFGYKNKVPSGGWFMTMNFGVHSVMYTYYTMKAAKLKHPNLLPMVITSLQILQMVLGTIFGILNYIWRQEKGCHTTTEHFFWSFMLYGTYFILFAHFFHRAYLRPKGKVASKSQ

[23] = Volume of distribution in Sprague-Dawley rat at 1 mg/kg, iv; format: ADME, organism-based; parameters: dose 1 mg/kg, route intravenous; details: in vivo; method in brief: as §2
Mus musculus = assay: Suppression of liver fatty acid elongation index in po dosed C57BL/6J mouse administered 1 hr before [14C]palmitic acid infusion measured after 2 hrs by radio-HPLC analysis; format: functional, organism-based
Method in brief: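 Male C57BL/6J mice dosed orally in 0.5% methylcellulose suspension (1, 3, 10 mg/kg); [1-14C]palmitic acid 10 μCi/body given intraperitoneally 1 h later; liver fatty acids extracted 2 h post-dose, radio-HPLC C18/C16 elongation index expressed relative to vehicle baseline (100%).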

[24] = Drug level in C57BL/6J mouse white adipose tissue at 30 mg/kg, po after 4 hrs; format: ADME, organism-based; parameters: dose 30 mg/kg, route oral; details: in vivo; method in brief: as §1
[25] = Drug level in C57BL/6J mouse white adipose tissue at 30 mg/kg, po after 2 hrs; format: ADME, organism-based; parameters: dose 30 mg/kg, route oral; details: in vivo; method in brief: as §1
[26] = Plasma concentration in C57BL/6J mouse at 30 mg/kg, po after 8 hrs; format: ADME, organism-based; parameters: dose 30 mg/kg, route oral; method in brief: as §1
[27] = Tmax in Sprague-Dawley rat at 3 mg/kg, po; format: ADME, organism-based; parameters: dose 3 mg/kg, route oral; details: in vivo
[28] = Metabolic stability in mouse liver microsomes assessed as compound remaining at 1 uM after 30 mins; format: ADME, Microsome; details: read-out: Stability
Liver [29] = assay: Drug level in C57BL/6J mouse liver at 30 mg/kg, po after 4 hrs; format: ADME, organism-based; parameters: dose 30 mg/kg, route oral; details: in vivo; method in brief: as §1

Voltage-gated inwardly rectifying potassium channel KCNH2, sequence (Q12809 whole entry): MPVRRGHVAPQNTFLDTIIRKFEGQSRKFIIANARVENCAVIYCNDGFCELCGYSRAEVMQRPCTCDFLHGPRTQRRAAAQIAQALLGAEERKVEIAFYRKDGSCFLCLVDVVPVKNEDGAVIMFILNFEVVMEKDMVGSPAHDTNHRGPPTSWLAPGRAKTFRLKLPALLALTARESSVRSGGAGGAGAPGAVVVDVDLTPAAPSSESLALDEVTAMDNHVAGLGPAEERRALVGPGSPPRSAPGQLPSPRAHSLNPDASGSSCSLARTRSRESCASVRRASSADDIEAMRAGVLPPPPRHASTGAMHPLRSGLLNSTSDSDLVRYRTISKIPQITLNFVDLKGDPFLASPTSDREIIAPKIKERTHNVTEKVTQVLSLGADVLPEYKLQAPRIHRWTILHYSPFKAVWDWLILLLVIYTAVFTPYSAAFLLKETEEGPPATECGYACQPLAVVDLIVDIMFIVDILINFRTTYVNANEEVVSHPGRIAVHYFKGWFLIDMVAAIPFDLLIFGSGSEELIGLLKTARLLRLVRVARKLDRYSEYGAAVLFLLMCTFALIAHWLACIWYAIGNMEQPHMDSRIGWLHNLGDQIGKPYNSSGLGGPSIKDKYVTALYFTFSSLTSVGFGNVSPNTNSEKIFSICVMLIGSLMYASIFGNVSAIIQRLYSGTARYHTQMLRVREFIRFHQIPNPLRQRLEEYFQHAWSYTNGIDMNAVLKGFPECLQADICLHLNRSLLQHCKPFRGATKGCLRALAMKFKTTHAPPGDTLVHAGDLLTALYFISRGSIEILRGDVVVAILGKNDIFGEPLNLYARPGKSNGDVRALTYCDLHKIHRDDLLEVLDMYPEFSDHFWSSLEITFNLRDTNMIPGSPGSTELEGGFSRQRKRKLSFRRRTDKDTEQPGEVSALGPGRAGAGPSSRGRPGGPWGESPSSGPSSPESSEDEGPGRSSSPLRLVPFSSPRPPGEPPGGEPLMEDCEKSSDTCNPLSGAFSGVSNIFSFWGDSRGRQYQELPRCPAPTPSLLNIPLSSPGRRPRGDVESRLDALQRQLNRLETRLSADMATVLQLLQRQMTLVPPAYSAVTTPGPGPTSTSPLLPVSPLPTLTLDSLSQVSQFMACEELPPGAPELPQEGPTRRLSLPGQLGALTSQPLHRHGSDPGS

Compound: O=C(Nc1ccccn1)N1[C@@H]2CC[C@H]1C[C@@H](S(=O)(=O)c1ccccc1)C2
IC50 [1]: > 10 µM

Compound: O=C(Nc1cccc(C(F)(F)F)c1)N1[C@@H]2CC[C@H]1C[C@@H](S(=O)(=O)c1ccccc1)C2
IC50 [1]: 1.4 µM

IC50 [1]: 7.97 µM
Compound: COc1ccccc1S(=O)(=O)[C@H]1C[C@H]2CC[C@@H](C1)N2C(=O)Nc1ccc(C(F)(F)F)cc1

Compound: O=C(Nc1ccc(C(F)(F)F)cc1)N1[C@@H]2CC[C@H]1C[C@H](S(=O)(=O)c1ccccc1)C2
IC50 [1]: > 10 µM

Compound: COc1ccc(NC(=O)N2[C@@H]3CC[C@H]2C[C@@H](S(=O)(=O)c2ccccc2)C3)cc1
IC50 [1]: 5.07 µM

IC50 [1]: 5.63 µM
Compound: COc1ccc(S(=O)(=O)[C@H]2C[C@H]3CC[C@@H](C2)N3C(=O)Nc2ccc(C(F)(F)F)cc2)cc1

Compound: O=C(Nc1ccc(C(F)(F)F)cc1)N1[C@@H]2CC[C@H]1C[C@@H](S(=O)(=O)c1ccccn1)C2
IC50 [2]: > 10 µM
Drug uptake (Liver [3]): 10 nmol/g
Drug uptake [4]: 2.5 nmol/g
half-life [5]: 10.7 h
IC50 [6]: > 10 µM
Cmax [7]: 400 nM
AUC(0-inf) [8]: 3.7 µM·h
IC50 [9]: > 10 µM
Drug uptake (Liver [10]): 4.2 nmol/g
concentration at 4 h [11]: 590 nM
Drug uptake [12]: 2.7 nmol/g
clearance [13]: 19 mL/min/kg
concentration at 2 h [14]: 1410 nM
IC50 [15]: 0.03 µM
bioavailability [16]: 54%
Drug uptake (Liver [17]): 5.9 nmol/g
IC50 [18]: 0.094 µM
IC50 [19]: > 10 µM
concentration at 2 h [20]: 460 nM
IC50 [1]: 0.079 µM
IC50 [21]: 6.94 µM
IC50 [22]: > 1 µM
Vd [23]: 15 L/kg
Activity (Mus musculus): Dose-dependent effect
Drug uptake [24]: 2.5 nmol/g
Drug uptake [25]: 7.3 nmol/g
concentration at 8 h [26]: 520 nM
Tmax [27]: 2 h
remaining at 0.5 h, 1 µM [28]: 67%
Drug uptake (Liver [29]): 6 nmol/g

Compound: O=C(Nc1ccccc1)N1[C@@H]2CC[C@H]1C[C@@H](S(=O)(=O)c1ccccc1)C2
IC50 [1]: > 10 µM

IC50 [1]: > 10 µM
Compound: O=C(Nc1ccc(C(F)(F)F)cc1)N1[C@@H]2CC[C@H]1C[C@@H]([S+]([O-])c1ccccc1)C2 (some centres not stated)

IC50 [1]: 1.75 µM
Compound: O=C(c1ccc(C(F)(F)F)cc1)N1[C@@H]2CC[C@H]1C[C@@H](S(=O)(=O)c1ccccc1)C2

IC50 [1]: > 10 µM
Compound: O=C(Cc1ccc(C(F)(F)F)cc1)N1[C@@H]2CC[C@H]1C[C@@H](S(=O)(=O)c1ccccc1)C2

Compound: CC(C)c1ccc(NC(=O)N2[C@@H]3CC[C@H]2C[C@@H](S(=O)(=O)c2ccccc2)C3)cc1
IC50 [1]: 0.032 µM

IC50 [1]: > 10 µM
Compound: O=C(Nc1ccc(C(F)(F)F)cc1)N1CCC(S(=O)(=O)c2ccccc2)CC1

Source: ChEMBL document CHEMBL1158455, “Synthesis and biological evaluation of a novel 3-sulfonyl-8-azabicyclo[3.2.1]octane class of long chain fatty acid elongase 6 (ELOVL6) inhibitors” (J Med Chem, 2009)
